b-catenin transl = modulators of beta-catenin nuclear translocation. nuclear translocation activity, % at 5 µM. 190,000 compounds, 0.3% hits. HeLa beta-catenin nuclear translocation, immunofluorescence imaging;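 active = nuclear translocation activity above 50% at 5 µM, with a well cell count of 50 or more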;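 also: per-cell ratio of nuclear to cytoplasmic median beta-catenin stain intensity; plate controls were DMSO negative control for no effect and GSK-3 inhibitor IX positive control for full effect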
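assay system = human HeLa cells, endogenous beta-catenin | times = compound treatment 24 h, 37°C, 5% CO2 | detection = Anti-beta-catenin immunofluorescence on PFA-fixed, Triton-permeabilized cells, DAPI nuclei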
IEC-6 cytotox = kills IEC-6 intestinal cells in KLF5 counter-screen. IEC-6 cytotoxicity, luminescence viability. inhibition, % at 5 µM. 290,000 compounds, 0.78% hits;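 also: 0% = plate median of test compound wells and 100% = cytotoxic reference compound wells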
Ba/F3 V617F tox = loss of viability in JAK2V617F-driven Ba/F3 cells | Ba/F3 EpoR-JAK2V617F viability, ATP luminescence | inhibition, % at 5.6 µM | 220,000 compounds, 1.1% hits | AID 1446;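 active = inhibition above the campaign mean plus 3 SD over all tested compounds, cut at about 24% in these data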;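 also: cytokine-independent growth of Ba/F3 cells driven by EpoR plus mutant JAK2; 0% = DMSO-treated cells and 100% = JAK inhibitor I control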
MT stabilize HCS = microtubule stabilizers in HeLa cells; 200,000 compounds, 0.83% hits; % tubulin-high responders, % at 10 µM; HeLa tubulin immunostaining HCS, 24 h; share of cells brighter than vehicle mean+2SD; AID 2205;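 active = plate Z-score above 3 for both tubulin-high and condensed-nucleus cell shares, with cell loss under 80%, at 10 µM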;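 also: anti alpha tubulin signal scored within the nucleus-defined area of each cell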
APP 5UTR inh = APP translation inhibition; SH-SY5Y APP 5'UTR-luciferase reporter, luminescence; inhibition, % at 2 µM; 190,000 compounds, 0.82% hits; AID 1285;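 active = inhibition above a set limit, derived from the sample mean plus 3 SD, cut at about 45% in these data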
BaF3 parental = counter-screen for JAK2V617F inhibitors: parental Ba/F3 viability inhibitors; 220,000 compounds, 1.1% hits; CellTiter-Glo ATP luminescence; AID 1486; inhibition, % at 5.6 µM;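 active = inhibition above a per-campaign cutoff, the mean inhibition of all tested compounds plus 3 SD, cut at about 27% in these data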;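 also: 0% = DMSO wells and 100% = JAK Inhibitor I control wells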
IEC-6 cytotox cf = confirmation of cytotoxic compounds in rat IEC-6 intestinal epithelial cells | shares compounds with IEC-6 cytotox | IEC-6 rat intestinal epithelial viability, luminescence | inhibition, % at 5 µM | 1,900 compounds, 63% hits | AID 1907;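 also: 0% = vehicle and 100% = reference cytotoxic drug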
* hit, by the source's call. Hits are enriched below; roughly 2.2% of the tested compounds scored in any of these assays. Rule as the data show it, unless noted: active = inhibition above about 22%; inactive = the rest.

How did Cc1cc(=O)n(C)c2ccc(S(=O)(=O)N3CCOCC3)cc12 do in these assays?
IEC-6 cytotox: 15

How did Cc1ccc(S(=O)(=O)ON=C2CCN(S(=O)(=O)c3ccccc3)CC2)cc1 do in these assays?
IEC-6 cytotox: 4; Ba/F3 V617F tox: 0; MT stabilize HCS: 2; APP 5UTR inh: 1; BaF3 parental: 1

Results for CN1C2=NCCN2C(=O)c2cc(Cl)ccc21 ?
b-catenin transl: -1; IEC-6 cytotox: 6; Ba/F3 V617F tox: -3; BaF3 parental: 1

Results for Cc1[nH]n(-c2ccccc2)c(=O)c1/C=N/NC(=O)c1ccc(O)cc1O ?
IEC-6 cytotox: -2

What do the screens show for `C=C(C)CNC(=S)Nc1cccc(S(=O)(=O)NC2=NCCC2)c1`?
b-catenin transl: -2; IEC-6 cytotox: 0; Ba/F3 V617F tox: 1; MT stabilize HCS: 2; APP 5UTR inh: 4; BaF3 parental: 11

What do the screens show for `CC1=C(C(=O)OCc2ccc3c(c2)OCO3)C(c2ccc(F)cc2)NC(=O)N1` (centres undefined)?
b-catenin transl: 14; IEC-6 cytotox: 38*; Ba/F3 V617F tox: 52*; MT stabilize HCS: 15*; APP 5UTR inh: 44; BaF3 parental: 31*; IEC-6 cytotox cf: 47*

Results for Cc1ccc2nc(-c3ccc4c(c3)OCCO4)cn2c1 ?
b-catenin transl: 56*; IEC-6 cytotox: 75*; Ba/F3 V617F tox: 81*; BaF3 parental: 79*; IEC-6 cytotox cf: 61*

How did O=C(Nc1ccncc1)c1cccc2ccccc12 do in these assays?
b-catenin transl: 1; IEC-6 cytotox: 1; Ba/F3 V617F tox: 1; BaF3 parental: -2

Results for Cc1ccc(NC(=O)[C@H](Cc2c[nH]c3ccccc23)NC(=O)[C@@H]2Cc3ccccc3CN2)c(C)c1 ?
IEC-6 cytotox: 32*; IEC-6 cytotox cf: 6

How did COc1ccc(CN=Cc2[nH]c3ccc(Br)c(Cl)c3c2O)cc1 do in these assays?
b-catenin transl: 2; IEC-6 cytotox: 4; Ba/F3 V617F tox: -5; MT stabilize HCS: 2; APP 5UTR inh: -17; BaF3 parental: -2

Results for CCOC(=O)c1cc2c(ccn2C)n1CC(=O)N(Cc1ccccc1)c1ccccc1 ?
b-catenin transl: -3; IEC-6 cytotox: 32*; Ba/F3 V617F tox: 4; MT stabilize HCS: 1; APP 5UTR inh: -19; BaF3 parental: 6; IEC-6 cytotox cf: 2

How did COc1ccc(N(CC(=O)NCc2ccc(C)cc2)S(=O)(=O)c2c(C)noc2C)cc1 do in these assays?
IEC-6 cytotox: 3

What do the screens show for `Cc1nc2cc(-c3ccc(Br)cc3)[nH]n2c(=O)c1Cl`?
IEC-6 cytotox: 30*; IEC-6 cytotox cf: 13

What do the screens show for `O=C(NCc1ccccc1F)C1CCCN(c2cnccn2)C1` (centres undefined)?
IEC-6 cytotox: 4

Results for Cc1cccc(C)c1NS(=O)(=O)c1ccc(-c2cnc(C3CC3)o2)cc1 ?
IEC-6 cytotox: 94*; IEC-6 cytotox cf: 72*

Results for COc1ccccc1C(NC(C)=O)c1cc(Cl)c2cccnc2c1O (centres undefined) ?
IEC-6 cytotox: 61*; IEC-6 cytotox cf: 43*

Results for COc1ccc(C(=O)N/N=C\c2ccc(OC)c(COc3ccccc3Br)c2)c(OC)c1 ?
IEC-6 cytotox: 22*; IEC-6 cytotox cf: 9

Results for CCN1/C(=C/C=C/c2oc3ccc(-c4ccccc4)cc3[n+]2CC)Oc2ccc(-c3ccccc3)cc21 ?
b-catenin transl: inconclusive; IEC-6 cytotox: 61*; Ba/F3 V617F tox: 100*; MT stabilize HCS: 65; APP 5UTR inh: 74*; BaF3 parental: 78*; IEC-6 cytotox cf: 5

Results for CCC1CN(C(=O)N2CCC(C(=O)NCc3ccco3)CC2)c2cc(C)ccc2O1 (centres undefined) ?
IEC-6 cytotox: 7

Results for COc1ccc(CN2C(=O)c3cccc4cccc2c34)cc1F ?
IEC-6 cytotox: 5

How did Fc1ccc2[nH]c3c(NCc4ccccc4)ncnc3c2c1 do in these assays?
IEC-6 cytotox: 33*; IEC-6 cytotox cf: 30*

What do the screens show for `NC(=S)N/N=C/c1ccc(C(F)(F)F)cc1`?
b-catenin transl: 4; IEC-6 cytotox: 39*; Ba/F3 V617F tox: 66*; MT stabilize HCS: 4; APP 5UTR inh: -1; BaF3 parental: 35*; IEC-6 cytotox cf: 18

How did CCOC(=O)c1[nH]c(C)c(C(=O)Nc2cc(Cl)ccc2C)c1C do in these assays?
b-catenin transl: 58*; IEC-6 cytotox: 82*; Ba/F3 V617F tox: 74*; MT stabilize HCS: 38*; APP 5UTR inh: 95*; BaF3 parental: 73*; IEC-6 cytotox cf: 63*

Results for c1ccc2nc3c(nc2c1)c1ccccc1n3CCN1CCOCC1 ?
IEC-6 cytotox: 23*; Ba/F3 V617F tox: 84*; MT stabilize HCS: 5; APP 5UTR inh: -13; BaF3 parental: 77*; IEC-6 cytotox cf: 10

What do the screens show for `Cc1cc(NC(=O)c2cc(-c3ccncc3)nc3c(C)cccc23)no1`?
IEC-6 cytotox: 60*; Ba/F3 V617F tox: 41*; MT stabilize HCS: 37*; APP 5UTR inh: 84*; BaF3 parental: 50*; IEC-6 cytotox cf: 44*

Results for CC1=Nc2cc(C(=O)NCC3CCCO3)ccc2Sc2ccc(Br)cc21 (centres undefined) ?
b-catenin transl: 6; IEC-6 cytotox: 43*; Ba/F3 V617F tox: 20; BaF3 parental: 11; IEC-6 cytotox cf: 29*

What do the screens show for `O=S(=O)(c1ccc(Cl)cc1)N1CCC(c2nc3ccccc3[nH]2)CC1`?
IEC-6 cytotox: 31*; IEC-6 cytotox cf: 28*

How did Oc1c(C(Nc2cccc(C(F)(F)F)c2)c2ccncc2)ccc2cccnc12 (centres undefined) do in these assays?
b-catenin transl: -4; IEC-6 cytotox: -1; Ba/F3 V617F tox: -1; MT stabilize HCS: 7; APP 5UTR inh: 14; BaF3 parental: 4

How did Cc1ccc2c(c1)CCCN2S(=O)(=O)c1cccc(C(=O)Nc2ccccc2C(=O)O)c1 do in these assays?
IEC-6 cytotox: 3

What do the screens show for `Cc1sc2nc(-c3ccncc3)[nH]c(=O)c2c1-c1ccccc1`?
b-catenin transl: 3; IEC-6 cytotox: 1; Ba/F3 V617F tox: -2; MT stabilize HCS: 2; APP 5UTR inh: 16; BaF3 parental: -1

How did CCN1/C(=C/c2ccc3cc(C)ccc3[n+]2CC)Sc2cc(C)c(C)cc21 do in these assays?
b-catenin transl: 4; IEC-6 cytotox: 39*; Ba/F3 V617F tox: 100*; MT stabilize HCS: 15; APP 5UTR inh: 46*; BaF3 parental: 89*; IEC-6 cytotox cf: 29*

Results for CC(=O)Nc1sc2c(c1-c1nc3ccccc3s1)CCN(C(C)C)C2 ?
b-catenin transl: 27; IEC-6 cytotox: 99*; Ba/F3 V617F tox: 95*; MT stabilize HCS: 35; APP 5UTR inh: 70*; BaF3 parental: 73*; IEC-6 cytotox cf: 29*

How did Cc1c(NC(=O)COc2cccc(Br)c2)c(=O)n(-c2ccccc2)n1C do in these assays?
IEC-6 cytotox: 5

How did CCc1nnc(NC(=O)c2cc(Cl)ccn2)s1 do in these assays?
IEC-6 cytotox: 31*; IEC-6 cytotox cf: 18

How did Cc1ccc(-n2ncc(Br)c(Br)c2=O)cc1 do in these assays?
b-catenin transl: 0; IEC-6 cytotox: 102*; Ba/F3 V617F tox: 101*; MT stabilize HCS: 2; APP 5UTR inh: 94*; BaF3 parental: 106*; IEC-6 cytotox cf: 30*

From PubChem BioAssay
